# Assay outcomes deposited in PubChem BioAssay by several laboratories.
# KCC2 mod = modulators of human KCC2 chloride dependent transport | Q9H2X9 | KCC2 cells, thallium flux FluoZin-2 fluorescence | B-score of Tl+ flux slope (higher = more flux/activation; lower = inhibition) at 10 µM | actives 2.2% (n = 190,000) | AID 1456;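 active means thallium flux slope and its plate-corrected score both differing from the plate sample mean at a set confidence after two filtering rounds, in either direction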;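 further: slope of fluorescence scaled to starting intensity during 10 to 20 s after thallium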
# RGS4 act = RGS4 potentiation or activation; HEK293 M3R/inducible RGS4, carbachol calcium flux Fluo4; stronger effect = lower value; B-score at 10 µM; actives 0.92% (n = 310,000);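 active means B-score of the integrated calcium signal more than 4 SD below the library mean, with starting fluorescence not abnormally high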;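 further: negative B-score means reduced calcium response which marks RGS4 activation or potentiation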
#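 System: HEK293 FlpIn-TREx cells, stable M3R, doxycycline-inducible RGS4. Timing: overnight RGS4 induction, 30 min dye load 37 °C, 20 min compound RT. Also added: carbachol, ECmax concentration. Measured by: Fluo4 fluorescence kinetic imaging of calcium. Evaluation: integrated calcium ratio converted to B score.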
# MrgX1 PAM = human MrgX1 positive allosteric modulation, primary screen. MrgX1-HEK293, Fluo-4 calcium flux, FDSS; stronger effect = higher value. B-score at 10 µM. actives 0.63% (n = 310,000);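 active means plate-corrected calcium response at least 3 library SD above typical, normal starting fluorescence, not activating the receptor alone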;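 further: compound read alongside a low EC10 to EC30 dose of BAM8-22 agonist; peak minus trough fluorescence over baseline measured at the second addition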
# MrgX1 agonist = agonists of human MrgX1 receptor; Q96LB2; MrgX1-HEK293 cells, Fluo-4 calcium fluorescence, agonist mode; stronger effect = higher value; B-score at 10 µM; actives 0.44% (n = 310,000);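 active means calcium response B-score plate-corrected fluorescence ratio at least 3 library SD, with starting fluorescence B-score inside 5 SD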
#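 Test system: Stable human MrgX1 HEK293 cell line | Schedule: Overnight plating before 1 h dye loading | Read-out basis: Baseline-normalised fluorescence change ratio, B-scored | Detection: Kinetic calcium dye fluorescence, Fluo-4 NW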
# RGS4 inh = inhibitors of human RGS4. actives 0.45% (n = 310,000). AID 463165. B-score at 10 µM. HEK293 M3R/RGS4 inducible, Fluo-4 calcium flux; stronger effect = higher value; triggered by carbachol at its EC20;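 active means B-score, a plate-corrected calcium signal, over three deviations above library mean, with baseline fluorescence within five deviations of library mean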;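 further: RGS4 expression induced by doxycycline in cells with stable M3 receptor; B-score is computed from the integrated fluorescence ratio over baseline after carbachol; higher B-score means a larger calcium signal and so more RGS4 inhibition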
# Target sequence (P49798 whole entry, looked up): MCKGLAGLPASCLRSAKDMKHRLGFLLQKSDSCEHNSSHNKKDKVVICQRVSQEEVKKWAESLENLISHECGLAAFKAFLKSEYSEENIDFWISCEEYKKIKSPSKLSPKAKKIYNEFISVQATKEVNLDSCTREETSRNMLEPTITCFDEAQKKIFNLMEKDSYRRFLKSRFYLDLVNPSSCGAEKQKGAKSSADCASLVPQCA
# MrgX1 antag = human MrgX1 receptor antagonism, primary screen | Q96LB2 | MRGX1-HEK293 calcium flux, Fluo-4, BAM8-22 antagonism; stronger effect = lower value | B-score at 10 µM | actives 1.3% (n = 310,000);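 active means calcium-response B-score plate-corrected more than 3 library SD below zero, starting fluorescence within 5 deviations, no agonist response on first addition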;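 further: peak minus trough fluorescence over baseline after final BAM8-22 challenge near maximal dose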
# RGS4 block valid = validation of RGS4 inhibitors. shares compounds with RGS4 inh. HEK293 M3R/RGS4, carbachol calcium Fluo-4 fluorescence; carbachol added at its EC20; 0 = buffer wells, 100 = carbachol control. calcium response, % at 10 µM. actives 65% (n = 1,700);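 active means duplicate-averaged calcium response above the buffer-only control mean plus 5 SD of those controls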;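 further: integrated fluorescence ratio F max minus min over baseline F0; higher response in RGS4-induced cells means RGS4 inhibition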
# M3R Ca ctr = checks RGS4 inhibitor effects in non-induced HEK293 M3R cells; shares compounds with RGS4 inh; carbachol calcium Fluo-4; submaximal (EC20) carbachol stimulus; buffer wells 0%, carbachol control wells 100%; activity (percent), % at 10 µM; actives 20% (n = 1,900); AID 493000; call rule not given here;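 further: RGS4 induction absent so cells express M3R without RGS4; higher means more calcium signal and flags a non-specific hit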
# RGS4 inh ctr2 = second counter-screen for RGS4 inhibitors: non-induced cells without carbachol; HEK293 M3R/RGS4 non-induced, Fluo-4 calcium, no carbachol; normalised: buffer wells 0%, carbachol wells 100%; shares compounds with RGS4 inh; calcium response (agonist-mode artifact), % at 10 µM; actives 22% (n = 1,900);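 active means duplicate-averaged calcium rise in uninduced cells above buffer wells' mean plus 5 SD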
# Starred values were filed as active, the others as inactive; i = inactive; · = no result shown. This is a sample that favours compounds with a hit; in the whole collection about 4.7% have one here.
SMILES,KCC2 mod,RGS4 act,MrgX1 PAM,MrgX1 agonist,RGS4 inh,MrgX1 antag,RGS4 block valid,M3R Ca ctr,RGS4 inh ctr2
CN=C(SCC(=O)c1cccc(Cl)c1)c1c(O)n(C)c(=O)n(C)c1=O,0.152,i,i,i,i,i,·,·,·
CC(Cc1ccc(O)cc1)NCC(O)c1cc(O)cc(O)c1 (stereo unspecified),-1.87,i,i,i,5.72*,i,30.0%*,i,73.0%*
C[C@]12CC(=O)CC1CCC1C2CC[C@@]2(C)C1CC[C@@H]2O (stereo partly specified),·,i,i,i,i,i,·,·,·
Cc1cc(C)cc(N2C(=O)NC(=O)/C(=C\c3cccn3-c3ccccc3)C2=O)c1,0.155,i,i,i,9.2*,i,18.0%*,i,15.0%*
Cc1cc(O)c(CN2CC=C(c3ccccc3)CC2)cc1C(C)C,·,i,i,i,i,i,·,·,·
COc1cccc(N2C(=O)NC(=O)/C(=C/c3ccc4c(c3)Cc3ccccc3-4)C2=O)c1,-2.47,i,i,i,i,i,·,·,·
CCN(CC)c1ccc(N=Cc2c(O)n(-c3ccccc3)c(=O)[nH]c2=O)cc1,-0.923,i,i,i,i,i,·,·,·
COc1ccc(Cn2c(O)c(/C=N/NC(=O)c3ccccc3)c(=O)[nH]c2=O)cc1,-0.738,i,i,i,i,i,·,i,9.5%*
CCC(=Nc1ccccc1N)c1c(O)[nH]c(=O)[nH]c1=O,·,i,i,i,i,i,·,·,·
O=C(N/N=C/c1c(O)n(Cc2ccccc2)c(=O)[nH]c1=O)c1ccccc1O,-2.35,i,i,i,6.9*,i,11.5%*,i,i
CN1CC(C(=O)c2cccs2)C(c2ccc(Cl)cc2)C1 (stereo unspecified),·,i,i,i,i,i,·,·,·
COc1cc(/C=C/[N+](=O)[O-])ccc1O,0.00711,i,i,i,26.2*,i,60.5%*,74.5%*,i
Cn1c(O)c(/C=N/N2CCOCC2)c(=O)n(C)c1=S,0.255,i,i,i,i,i,·,·,·
CCOc1ccc(-c2cc(C)[n+](CCO)c(-c3ccc(OCC)cc3)c2)cc1,0.322,i,i,i,i,i,·,·,·
Cc1[nH]c2ccc(OC(F)(F)F)cc2c1CCNCc1cccc([N+](=O)[O-])c1,·,i,i,i,i,i,·,·,·
COc1cc(O)cc2c1C(=O)OC(C)CCCC(=O)CCC/C=C\2 (stereo unspecified),·,i,i,i,i,i,·,i,i
CCN(CC)c1ccc(/C=C/[N+](=O)[O-])cc1,i,i,i,i,10.2*,i,29.0%*,i,580.5%*
COc1ccccc1N1C(=O)NC(=O)/C(=C\c2cnn(-c3ccccc3)c2)C1=O,0.777,i,i,i,i,i,·,·,·
N#Cc1c(N2CCNCC2)nc(-c2ccco2)c2c1CCCC2,-0.42,i,i,i,5.51*,i,i,i,i
